# Source: ChEMBL document CHEMBL4406820, “Novel reverse thia-analogs of fosmidomycin: Synthesis and antiplasmodial activity” (Eur J Med Chem, 2019)
# pIC50: −log10 of the molar value.
# What was measured:
# [1] = test system: Acinetobacter baumannii; test: Antimicrobial activity against Acinetobacter baumannii ATCC BAA747 incubated for 18 hrs by microbroth dilution assay; format: functional; conditions: ATCC BAA747, 18 h
# [2] = test system: Klebsiella pneumoniae; test: Antimicrobial activity against Klebsiella pneumoniae ATCC 700603 incubated for 18 hrs by microbroth dilution assay; format: functional; conditions: ATCC 700603, 18 h
# [3] = test system: Escherichia coli; test: Antimicrobial activity against Escherichia coli ATCC BAA 2469 incubated for 18 hrs by microbroth dilution assay; format: functional; conditions: ATCC BAA 2469, 18 h
# [4] = test system: Mycobacterium tuberculosis; test: Antimycobacterial activity against Mycobacterium tuberculosis H37Rv incubated for 5 days by resazurin dye based assay; format: functional; conditions: 120 h
# [5] = test system: Klebsiella pneumoniae; test: Antimicrobial activity against Klebsiella pneumoniae ATCC 13883 incubated for 18 hrs by microbroth dilution assay; format: functional; conditions: ATCC 13883, 18 h
# [6] = test system: Escherichia coli; test: Antimicrobial activity against Escherichia coli ATCC 25922 incubated for 18 hrs by microbroth dilution assay; format: functional; conditions: ATCC 25922, 18 h
# [7] = test system: Pseudomonas aeruginosa; test: Antimicrobial activity against Pseudomonas aeruginosa ATCC 27853 incubated for 18 hrs by microbroth dilution assay; format: functional; conditions: ATCC 27853, 18 h
# [8] = test system: Acinetobacter baumannii; test: Antimicrobial activity against Acinetobacter baumannii ATCC BAA 1605 incubated for 18 hrs by microbroth dilution assay; format: functional; conditions: ATCC BAA 1605, 18 h
# [9] = molecular target: T1, 1-deoxy-D-xylulose 5-phosphate reductoisomerase (Escherichia coli, UniProt W8T2T2); test: Inhibition of recombinant Escherichia coli IspC expressed in Escherichia coli M15 using 1-deoxy-D-xylulose 5-phosphate as substrate by photometric assay
# T1 sequence (W8T2T2 whole entry): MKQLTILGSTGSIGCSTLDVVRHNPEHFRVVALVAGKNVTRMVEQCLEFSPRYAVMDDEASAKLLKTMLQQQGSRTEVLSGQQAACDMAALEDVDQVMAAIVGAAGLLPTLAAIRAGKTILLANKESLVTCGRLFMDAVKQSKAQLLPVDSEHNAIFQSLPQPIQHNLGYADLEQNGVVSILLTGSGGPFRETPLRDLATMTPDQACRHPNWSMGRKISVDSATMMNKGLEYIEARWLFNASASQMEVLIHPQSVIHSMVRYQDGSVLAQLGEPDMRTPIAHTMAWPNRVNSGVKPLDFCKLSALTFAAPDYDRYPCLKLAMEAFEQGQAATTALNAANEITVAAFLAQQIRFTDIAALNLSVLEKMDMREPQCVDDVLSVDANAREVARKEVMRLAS
# How it was run: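 E. coli IspC, His-tagged, expressed in E. coli M15 pREP4 (IPTG 1 mM, 36 h at 20 °C) and purified by Ni2+-chelate chromatography to about 95% purity. Reaction mix: 100 mM Tris-HCl pH 7.6, 5 mM MnCl2, 5 mM DTT, 0.5 mM NADPH, 0.02 U enzyme. Inhibitor tested as a 1:3 series from 200 to 0.003 µM. Started with 0.5 mM DXP; NADPH consumption read at 340 nm, room temperature. IC50 fitted from at least eight points.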
# [10] = molecular target: T2, 1-deoxy-D-xylulose 5-phosphate reductoisomerase (Mycobacterium tuberculosis, UniProt P9WNS1); test: Inhibition of recombinant Mycobacterium tuberculosis IspC expressed in Escherichia coli M15 using 1-deoxy-D-xylulose 5-phosphate as substrate by photometric assay
# T2 sequence (P9WNS1 whole entry): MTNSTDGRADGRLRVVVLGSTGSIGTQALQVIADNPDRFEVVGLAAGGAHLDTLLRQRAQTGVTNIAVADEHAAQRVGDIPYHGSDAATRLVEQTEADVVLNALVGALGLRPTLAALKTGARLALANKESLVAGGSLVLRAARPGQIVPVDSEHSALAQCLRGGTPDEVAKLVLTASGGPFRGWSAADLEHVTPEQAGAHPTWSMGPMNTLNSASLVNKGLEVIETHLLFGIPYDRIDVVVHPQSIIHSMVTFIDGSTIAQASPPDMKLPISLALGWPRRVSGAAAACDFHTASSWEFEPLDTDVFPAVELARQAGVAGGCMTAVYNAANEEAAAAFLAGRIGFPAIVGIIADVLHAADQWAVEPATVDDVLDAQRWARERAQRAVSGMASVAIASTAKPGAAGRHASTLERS
# [11] = test system: HeLa; test: Cytotoxicity against human HeLa cells assessed as reduction in cell viability incubated for 24 hrs by neutral red assay; format: cell-based
# How it was run: (§1)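 Cytotoxicity on HeLa monolayers quantified spectrophotometrically, given as the mean of two independent double determinations. SI is HeLa IC50 divided by the P. falciparum 3D7 IC50.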
# [12] = test system: Plasmodium falciparum; test: Antimalarial activity against asexual blood stages of Plasmodium falciparum 3D7 infected in human erythrocytes incubated for 3 days by ELISA; format: functional, organism-based; conditions: 3D7, 72 h
# How it was run: (§2)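 Asexual blood-stage P. falciparum cultured in human erythrocytes; growth measured by HRP2 double-site sandwich ELISA. IC50 values are the mean of two independent double determinations.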
# [13] = molecular target: T3, 1-deoxy-D-xylulose 5-phosphate reductoisomerase, apicoplastic (Plasmodium falciparum (isolate 3D7), UniProt Q8IKG4); test: Inhibition of recombinant Plasmodium falciparum IspC expressed in Escherichia coli using 1-deoxy-D-xylulose 5-phosphate as substrate by photometric assay
# T3 sequence (Q8IKG4 whole entry): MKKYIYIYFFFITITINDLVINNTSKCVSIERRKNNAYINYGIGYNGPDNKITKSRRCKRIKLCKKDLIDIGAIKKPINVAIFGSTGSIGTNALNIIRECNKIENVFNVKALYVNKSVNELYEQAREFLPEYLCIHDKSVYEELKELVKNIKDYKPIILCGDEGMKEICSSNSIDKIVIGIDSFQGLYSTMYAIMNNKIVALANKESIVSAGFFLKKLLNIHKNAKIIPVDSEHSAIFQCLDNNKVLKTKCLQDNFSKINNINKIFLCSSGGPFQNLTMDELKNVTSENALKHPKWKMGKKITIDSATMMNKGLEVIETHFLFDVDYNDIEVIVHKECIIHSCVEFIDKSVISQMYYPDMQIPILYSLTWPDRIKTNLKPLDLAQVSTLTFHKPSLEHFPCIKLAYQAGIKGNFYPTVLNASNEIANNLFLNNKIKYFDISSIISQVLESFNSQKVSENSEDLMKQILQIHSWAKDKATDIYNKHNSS
# How it was run: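 P. falciparum IspC expressed in E. coli. Reaction mix: 100 mM Tris-HCl pH 7.6, 5 mM MnCl2, 5 mM DTT, 0.5 mM NADPH, 0.02 U enzyme. Inhibitor tested as a 1:3 series from 200 to 0.003 µM. Started with 0.5 mM DXP; read at 340 nm, room temperature. IC50 calculated from at least eight data points; generally two to three independent determinations.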
# [14] = Selectivity index, ratio of IC50 for human HeLa cells to IC50 for Plasmodium falciparum 3D7; format: toxicity; conditions: read-out: Ratio IC50; how it was run: as §1
# [15] = test system: Plasmodium falciparum; test: Antimalarial activity against asexual blood stages of Plasmodium falciparum Dd2 infected in human erythrocytes incubated for 3 days by ELISA; format: functional, organism-based; conditions: Dd2, 72 h; how it was run: as §2
structure (smiles),measurement,setting,value
Cc1ccc(C(SCC(=O)N(C)O)P(=O)(O)O)cc1 (racemic),MIC,[1],> 100 µM
same,MIC,[2],> 100 µM
same,MIC,[3],> 100 µM
same,MIC,[4],> 100 µM
same,MIC,[5],> 100 µM
same,MIC,[6],> 100 µM
same,MIC,[7],> 100 µM
same,MIC,[8],> 100 µM
O=CN(O)CCCP(=O)(O)O [FOSMIDOMYCIN SODIUM],pIC50,[9],6.66
CN(O)C(=O)CS(=O)(=O)C(c1ccc(Cl)c(Cl)c1)P(=O)(O)O (stereo not drawn),MIC,[1],> 100 µM
same,MIC,[2],> 100 µM
same,pIC50,[10],4.68
same,MIC,[3],> 100 µM
same,MIC,[4],> 100 µM
same,pIC50,[11],< 3.00
same,pIC50,[9],4.96
same,MIC,[5],> 100 µM
same,MIC,[6],> 100 µM
same,pIC50,[12],< 4.00
same,MIC,[7],> 100 µM
same,MIC,[8],> 100 µM
same,pIC50,[13],6.00
CN(O)C(=O)CSC(c1ccc(Cl)c(Cl)c1)P(=O)(O)O (racemic),MIC,[1],> 100 µM
same,MIC,[2],> 100 µM
same,MIC,[3],> 100 µM
same,MIC,[4],> 100 µM
same,MIC,[5],> 100 µM
same,MIC,[6],> 100 µM
same,MIC,[7],> 100 µM
same,MIC,[8],> 100 µM
Cc1ccc(C(P(=O)(O)O)S(=O)(=O)CC(=O)N(C)O)cc1 (stereo not drawn),MIC,[1],> 100 µM
same,MIC,[2],> 100 µM
same,pIC50,[10],3.84
same,MIC,[3],> 100 µM
same,MIC,[4],> 100 µM
same,pIC50,[11],< 4.30
same,pIC50,[9],4.44
same,MIC,[5],> 100 µM
same,MIC,[6],> 100 µM
same,pIC50,[12],< 4.00
same,MIC,[7],> 100 µM
same,MIC,[8],> 100 µM
same,pIC50,[13],5.07
COc1cc(OC)cc(C(P(=O)(O)O)S(=O)(=O)CC(=O)N(C)O)c1 (stereo not drawn),pIC50,[10],< 3.00
same,pIC50,[11],< 3.00
same,pIC50,[9],4.10
same,pIC50,[12],< 4.00
same,pIC50,[13],5.43
CN(O)C(=O)CS(=O)(=O)C(c1cccc2ccccc12)P(=O)(O)O (stereo not drawn),MIC,[1],> 100 µM
same,MIC,[2],> 100 µM
same,pIC50,[10],3.21
same,MIC,[3],> 100 µM
same,MIC,[4],> 100 µM
same,pIC50,[11],< 3.00
same,pIC50,[9],4.82
same,MIC,[5],> 100 µM
same,MIC,[6],> 100 µM
same,pIC50,[12],< 4.00
same,MIC,[7],> 100 µM
same,MIC,[8],> 100 µM
same,pIC50,[13],3.08
CN(O)C(=O)CS(=O)(=O)C(c1cc(F)cc(F)c1)P(=O)(O)O (stereo not drawn),MIC,[1],> 100 µM
same,MIC,[2],> 100 µM
same,pIC50,[10],4.36
same,MIC,[3],> 100 µM
same,MIC,[4],> 100 µM
same,pIC50,[11],< 3.00
same,pIC50,[9],5.37
same,MIC,[5],> 100 µM
same,MIC,[6],> 100 µM
same,pIC50,[12],4.72
same,MIC,[7],> 100 µM
same,MIC,[8],> 100 µM
same,pIC50,[13],5.26
O=C(CSC(c1cc(F)cc(F)c1)P(=O)(O)O)NO (racemic),MIC,[1],> 100 µM
same,MIC,[2],> 100 µM
same,pIC50,[10],6.49
same,MIC,[3],> 100 µM
same,MIC,[4],> 100 µM
same,pIC50,[11],< 3.00
same,pIC50,[9],7.89
same,selectivity ratio,[14],> 810
same,MIC,[5],> 100 µM
same,pIC50,[15],6.06
same,MIC,[6],> 100 µM
same,pIC50,[12],5.92
same,MIC,[7],> 100 µM
same,MIC,[8],> 100 µM
same,pIC50,[13],7.96
CN(O)C(=O)CSC(c1cc(F)cc(F)c1)P(=O)(O)O (racemic),MIC,[1],> 100 µM
same,MIC,[2],> 100 µM
same,pIC50,[10],6.96
same,MIC,[3],> 100 µM
same,MIC,[4],> 100 µM
same,pIC50,[11],< 3.00
same,pIC50,[9],7.74
same,selectivity ratio,[14],> 6700
same,MIC,[5],> 100 µM
same,pIC50,[15],6.89
same,MIC,[6],> 100 µM
same,pIC50,[12],6.82
same,MIC,[7],> 100 µM
same,MIC,[8],> 100 µM
same,pIC50,[13],7.89
CN(O)C(=O)CS(=O)(=O)C(c1ccccc1)P(=O)(O)O (stereo not drawn),pIC50,[10],3.94
same,pIC50,[9],4.44
same,pIC50,[12],< 4.00
same,pIC50,[13],5.12
COc1cc(OC)cc(C(P(=O)(O)O)S(=O)(=O)CC(=O)NO)c1 (stereo not drawn),MIC,[1],> 100 µM
same,MIC,[2],> 100 µM
same,pIC50,[10],3.71
same,MIC,[3],> 100 µM
same,MIC,[4],> 100 µM
same,pIC50,[11],< 3.30
same,pIC50,[9],5.35
same,MIC,[5],> 100 µM
same,MIC,[6],> 100 µM
same,pIC50,[12],5.57
same,MIC,[7],> 100 µM
same,MIC,[8],> 100 µM
same,pIC50,[13],6.66
Cc1ccc(C(P(=O)(O)O)S(=O)(=O)CC(=O)NO)cc1 (stereo not drawn),pIC50,[10],< 3.00
same,pIC50,[9],4.19
same,pIC50,[12],< 4.00
same,pIC50,[13],4.19
CN(O)C(=O)CSC(c1cccc2ccccc12)P(=O)(O)O (racemic),MIC,[1],> 100 µM
same,MIC,[2],> 100 µM
same,MIC,[3],> 100 µM
same,MIC,[4],> 100 µM
same,MIC,[5],> 100 µM
same,MIC,[6],> 100 µM
same,MIC,[7],> 100 µM
same,MIC,[8],> 100 µM
